Laboratory results as given in article PMC4894453 (Scientific Reports, 2014).
Values after ≈ are worked out from the molar mass of the structure shown. “Also recorded” adds a separate entry of the source.

Key:
S. aureus Newman [1] = test: Membrane potential by flow cytometry with DiOC2; type: cell-based, Staphylococcus aureus; conditions: 10 μM, 30 min, DiOC2(3)
Outline: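 Exponential-phase S. aureus Newman (OD600 ≈ 0.3, Mueller-Hinton II broth) treated with test compound at 100, 10 or 1 μM for 30 min at 37°C. Cells stained 5 min with 30 μM DiOC2(3) and run on flow cytometry (10,000 events, 488 nm excitation, green and red emission). Red/green fluorescence ratio histograms compared. CCCP was the positive control; at least two independent samples.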

[2] = system: Enterococcus faecalis ATCC 33186; test: MIC, microbroth dilution, Enterococcus faecalis; type: cell-based; conditions: Enterococcus faecalis, ATCC33186, read-out: MIC against Gram-positive bacteria, EF, Enterococcus faecalis ATCC 33186; Mueller-Hinton broth, 18–20 h
[3] = system: Streptococcus pyogenes ATCC 700294; test: MIC, microbroth dilution, Streptococcus pyogenes; type: cell-based; conditions: Streptococcus pyogenes, ATCC700294, read-out: MIC against Gram-positive bacteria, SP
[4] = system: Streptococcus pneumoniae R6; test: MIC, microbroth dilution, Streptococcus pneumoniae; type: cell-based; conditions: Streptococcus pneumoniae, R6, read-out: MIC against Gram-positive bacteria, SPn
Outline: (§1)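 CLSI microbroth dilution in Mueller-Hinton broth. Test compound at final 200–0.1 μg/ml, diluted from 10 mg/ml DMSO stocks. Plates incubated 18–20 h. MIC is the lowest concentration preventing visible growth.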

[5] = system: Bacillus anthracis sterne; test: microbe, parasite or virus in culture; type: cell-based; conditions: Bacillus anthracis, read-out: MIC against Gram-positive bacteria, BA
[6] = system: Bacillus subtilis ATCC 23857; test: MIC, microbroth dilution, Bacillus subtilis; type: cell-based; conditions: Bacillus subtilis, ATCC23857, read-out: MIC against Gram-positive bacteria, BS
Outline: as §1

[7] = system: Clostridium difficile BAA 1803; test: MIC, microbroth dilution, anaerobic, Clostridium difficile; type: cell-based; conditions: for MIC: Clostridioides difficile, BAA1803, 24 h, read-out: MIC against Gram-positive bacteria, CD, Clostridium difficile BAA 1803, Brain-heart infusion broth, 24 h, anaerobic
[8] = system: methicillin-resistant Staphylococcus aureus N315; test: MIC, microbroth dilution, MRSA; type: cell-based; conditions: Staphylococcus aureus, MRSA, read-out: MIC against Gram-positive bacteria, MRSA
Outline: as §1

[9] = system: Vero cells (kidney epithelial cells; ATCC CCL-81); test: Cytotoxicity, CellTiter-Glo viability; type: cell-based; conditions: for Selectivity index: Cytotox IC50/MIC against methicillin-susceptible S. aureus Newman
Outline: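 Vero kidney epithelial cells exposed 72 h to test compound (final 200–0.1 μg/ml in DMEM; diluted from 10 mg/ml DMSO stocks). Viability read by CellTiter-Glo luminescence. IC50 is the concentration giving 50% viability loss, from curve fitting. Selectivity index is the cytotoxic IC50 divided by the MIC against S. aureus Newman.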

[10] = system: panel of clinical relevant Gram-positive pathogens; test: MIC, statements over the Gram-positive panel; type: cell-based; conditions: for MIC: read-out: MIC over the Gram-positive panel
[11] = system: methicillin-susceptible Staphylococcus aureus Newman; test: MIC, microbroth dilution, MSSA; type: cell-based; conditions: for MIC against Gram-positive bacteria, MSSA: S. aureus Newman, 18–20 h; for fold improvement in activity over reutericyclin: S. aureus, strain not given
Outline: as §1

S. aureus Newman [12] = test: Membrane permeability by flow cytometry with propidium iodide; type: cell-based, Staphylococcus aureus; conditions: 10 μM, 30 min, concentrations causing dissipation of the membrane potential
Outline: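 S. aureus Newman grown in Mueller-Hinton II broth to OD600 ≈ 0.3 and exposed to test compound at 10 μM for 30 min. Propidium iodide (10 μM) added for 10 min in the dark. Flow cytometry: 10,000 events, 488 nm excitation, red fluorescence; event histograms compared. Thioridazine at 100 μg/mL served as positive control.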

| SMILES | dissipation of the membrane potential (S. aureus Newman [1]) | MIC [2] [µg/mL] | MIC [3] [µg/mL] | MIC [4] [µg/mL] | MIC [5] [µg/mL] | MIC [6] [µg/mL] | MIC [7] [µg/mL] | MIC [8] [µg/mL] | Selectivity index [9] | fold better activity than 3 throughout the panel ([10]; Gram-positive panel, compared to 3) [fold] | fold less active than reutericyclin ([10]; Gram-positive panel (most bacteria)) [fold] | Cytotox IC50 ([9]; Vero kidney cells, 72 h, 50% reduction of viability) [µg/mL] | MIC against Gram-positive bacteria, MSSA [11] [µg/mL] | MIC [10] [µg/mL] | fold improvement in activity over reutericyclin [11] [fold] | fold improvement in activity over reutericyclin ([7]; C. difficile) [fold] | physical integrity of the S. aureus membrane (propidium iodide uptake) (S. aureus Newman [12]) |
| --- | --- | --- | --- | --- | --- | --- | --- | --- | --- | --- | --- | --- | --- | --- | --- | --- | --- |
| N#CC(C#N)=NNc1cccc(Cl)c1 [CCCP, carbonyl cyanide m-chlorophenyl hydrazone, reference compound] | complete dissipation of the membrane potential |  |  |  |  |  |  |  |  |  |  |  |  |  |  |  |  |
| CCCCCCC/C=C/C(=O)N1C(=O)/C(=C(\O)c2ccncc2)C(=O)C1CC(C)C (stereo not shown) [Compound 8, (Z)-1-((E)-dec-2-enoyl)-3-(hydroxy(pyridin-4-yl)methylene)-5-isobutylpyrrolidine-2,4-dione] |  | 50 (≈ 121 µM) | 100 (≈ 242 µM) | 25 (≈ 60.6 µM) | 50 (≈ 121 µM) | 100 (≈ 242 µM) | 0.5 (≈ 1.21 µM) | 12.5 (≈ 30.3 µM) | 5 |  |  |  |  |  |  |  |  |
| C/C(O)=C1\C(=O)C(CC(C)C)N(C(=O)C=Cc2ccccc2)C1=O (stereo not shown) [Compound 4, (Z)-1-cinnamoyl-3-(1-hydroxyethylidene)-5-isobutylpyrrolidine-2,4-dione] |  | 12.5 (≈ 38.2 µM) | 25 (≈ 76.4 µM) | 3.13 (≈ 9.56 µM) | > 200 | 25 (≈ 76.4 µM) | 8 (≈ 24.4 µM) | 1.6 (≈ 4.89 µM) | 2 | ≤ 8 |  |  |  |  |  |  |  |
| CCCCC(=O)N1C(=O)/C(=C(/C)O)C(=O)C1CC(C)C (stereo not shown) [Compound 3, (Z)-3-(1-hydroxyethylidene)-5-isobutyl-1-pentanoylpyrrolidine-2,4-dione] |  | 50 (≈ 178 µM) | 12.5 (≈ 44.4 µM) | 6.25 (≈ 22.2 µM) | > 200 | 100 (≈ 355 µM) | 16 (≈ 56.9 µM) | 12.5 (≈ 44.4 µM) | 1 |  | ≥ 32 |  |  |  |  |  |  |
| CCCCCCC/C=C/C(=O)N1C(=O)/C(=C(/C)O)C(=O)C1Cc1ccc(O)cc1 (stereo not shown) [Compound 19, (Z)-1-((E)-dec-2-enoyl)-5-(4-hydroxybenzyl)-3-(1-hydroxyethylidene)pyrrolidine-2,4-dione] |  | 50 (≈ 125 µM) | 50 (≈ 125 µM) | 25 (≈ 62.6 µM) | 200 (≈ 501 µM) | 50 (≈ 125 µM) | 32 (≈ 80.1 µM) | 25 (≈ 62.6 µM) | 2 |  |  | 93.53 |  |  |  |  |  |
| CCCCCCC/C=C/C(=O)N1C(=O)/C(=C(\O)c2ccc(OCOCCOC)cc2)C(=O)C1CC(C)C (stereo not shown) [Compound 11, (Z)-1-((E)-dec-2-enoyl)-3-(hydroxy(4-((2-methoxyethoxy)methoxy)phenyl)methylene)-5-isobutylpyrrolidine-2,4-dione] |  | 0.78 (≈ 1.51 µM) | 25 (≈ 48.5 µM) | 12.5 (≈ 24.2 µM) | 0.2 (≈ 0.388 µM) | 1.56 (≈ 3.03 µM) | 0.25 (≈ 0.485 µM) | 0.2 (≈ 0.388 µM) | 25 |  |  |  |  |  |  |  |  |
| CCCCCCC/C=C/C(=O)N1C(=O)/C(=C(\O)c2ccc(O)cc2)C(=O)C1CC(C)C (stereo not shown) [Compound 12, (Z)-1-((E)-dec-2-enoyl)-3-(hydroxy(4-hydroxyphenyl)methylene)-5-isobutylpyrrolidine-2,4-dione] |  | 12.5 (≈ 29.2 µM) | 50 (≈ 117 µM) | 50 (≈ 117 µM) | 0.78 (≈ 1.82 µM) | 3.13 (≈ 7.32 µM) | 2 (≈ 4.68 µM) | 6.25 (≈ 14.6 µM) | 9 |  |  |  |  |  |  |  |  |
| CCCCCCC/C=C/C(=O)N1C(=O)/C(=C(\O)C2CCNCC2)C(=O)C1CC(C)C (stereo not shown) [Compound 9, (Z)-1-((E)-dec-2-enoyl)-3-(hydroxy(piperidin-4-yl)methylene)-5-isobutylpyrrolidine-2,4-dione] | reduced their ability to dissipate the membrane potential | 50 (≈ 119 µM) | 100 (≈ 239 µM) | 50 (≈ 119 µM) | 12.5 (≈ 29.9 µM) | 12.5 (≈ 29.9 µM) | 8 (≈ 19.1 µM) | 50 (≈ 119 µM) | 2 |  |  |  |  |  |  |  |  |
| CCCCCCC/C=C/C(=O)N1C(=O)/C(=C(\O)c2ccccc2)C(=O)C1CC(C)C (stereo not shown) [Compound 7, (Z)-1-((E)-dec-2-enoyl)-3-(hydroxy(phenyl)methylene)-5-isobutylpyrrolidine-2,4-dione] |  | 0.39 (≈ 0.948 µM) | 12.5 (≈ 30.4 µM) | 12.5 (≈ 30.4 µM) | > 200 | 0.78 (≈ 1.9 µM) | 0.75 (≈ 1.82 µM) | < 0.1 | >125 |  |  |  | <0.1 | < 1 |  |  |  |
| CCCCCCC/C=C/C(=O)N1C(=O)/C(=C(/C)O)C(=O)C1CO (stereo not shown) [Compound 15, (Z)-1-((E)-dec-2-enoyl)-3-(1-hydroxyethylidene)-5-(hydroxymethyl)pyrrolidine-2,4-dione] |  | 100 (≈ 309 µM) | 50 (≈ 155 µM) | 100 (≈ 309 µM) | > 200 | 200 (≈ 618 µM) | 64 (≈ 198 µM) | > 200 | 1 |  |  |  |  |  |  |  |  |
| CCCCCCC/C=C/C(=O)N1C(=O)/C(=C(/C)O)C(=O)C1Cc1ccc(OC(C)(C)C)cc1 (stereo not shown) [Compound 20, (Z)-5-(4-(tert-butoxy)benzyl)-1-((E)-dec-2-enoyl)-3-(1-hydroxyethylidene)pyrrolidine-2,4-dione] |  | 0.78 (≈ 1.71 µM) | 12.5 (≈ 27.4 µM) | 6.25 (≈ 13.7 µM) | 200 (≈ 439 µM) | 1.56 (≈ 3.42 µM) | 0.25 (≈ 0.549 µM) | < 0.1 | >115 |  |  |  | <0.1 |  | > 4 |  |  |
| CCCCCCC/C=C/C(=O)N1C(=O)/C(=C(/C)O)C(=O)C1CCCCN (stereo not shown) [Compound 17, (Z)-5-(4-aminobutyl)-1-((E)-dec-2-enoyl)-3-(1-hydroxyethylidene)pyrrolidine-2,4-dione] | reduced their ability to dissipate the membrane potential | 50 (≈ 137 µM) | > 200 | > 200 | > 200 | > 200 | > 64 | 200 (≈ 549 µM) | 1 |  |  |  |  |  |  |  |  |
| CCCCCCC/C=C/C(=O)N1C(=O)/C(=C(/C)O)C(=O)C1CCC(=O)O (stereo not shown) [Compound 16, 3-((Z)-1-((E)-dec-2-enoyl)-4-(1-hydroxyethylidene)-3,5-dioxopyrrolidin-2-yl)propanoic acid] |  | 25 (≈ 68.4 µM) | 50 (≈ 137 µM) | 25 (≈ 68.4 µM) | > 200 | 50 (≈ 137 µM) | > 64 | > 200 | 1 |  |  |  |  |  |  |  |  |
| CCCCCCC/C=C/C(=O)N1CC(=O)/C(=C(\C)O)C1=O [Compound 14, (Z)-1-((E)-dec-2-enoyl)-3-(1-hydroxyethylidene)pyrrolidine-2,4-dione] |  | 6.25 (≈ 21.3 µM) | 50 (≈ 170 µM) | 12.5 (≈ 42.6 µM) | 1.56 (≈ 5.32 µM) | 12.5 (≈ 42.6 µM) | 2 (≈ 6.82 µM) | 3.2 (≈ 10.9 µM) | 3 |  |  |  |  |  |  |  |  |
| CCCCCCC/C=C/C(=O)N1C(=O)/C(=C(\O)CCCC)C(=O)C1CC(C)C (stereo not shown) [Compound 6, (Z)-1-((E)-dec-2-enoyl)-3-(1-hydroxypentylidene)-5-isobutylpyrrolidine-2,4-dione] | slightly lower than reutericyclin; also recorded: did not rapidly dissipate the membrane potential | 0.2 (≈ 0.511 µM) | 3.13 (≈ 7.99 µM) | 3.13 (≈ 7.99 µM) | 0.39 (≈ 0.996 µM) | 0.39 (≈ 0.996 µM) | < 0.03 | < 0.1 | >58 |  |  |  |  | < 1 | > 4 | > 3 | did not disrupt the physical integrity |
